In ChEMBL document CHEMBL1147967, “Prodrug-based design, synthesis, and biological evaluation of N-benzenesulfonylpiperidine derivatives as novel, orally active factor Xa inhibitors” (Bioorg Med Chem, 2007):

What was measured:
Coagulation factor X = Coagulation factor X (Homo sapiens, UniProt P00742); assay: Inhibition of human factor 10a
Prothrombin = Prothrombin (Homo sapiens, UniProt P00734); assay: Inhibition of human thrombin
Homo sapiens [1] = species: Homo sapiens; assay: Selectivity for human factor 10a over human trypsin
Homo sapiens [2] = species: Homo sapiens; assay: Selectivity for human factor 10a over human thrombin
Trypsin = Trypsin (Homo sapiens, UniProt P07477+P07478+P35030); assay: Inhibition of human trypsin; format: protein assay
Plasma [3] = assay: Anticoagulant activity in mouse plasma assessed as concentration required to double prothrombin time; format: functional
Method in brief: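 Pooled citrated mouse plasma was incubated with diluted compound for 1 min at 37 °C. Brain thromboplastin PT reagent was then added to start clotting, and clot time was read on a coagulometer. The concentration doubling clotting time (CT₂) was estimated from each individual dose–response curve.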

Plasma [4] = assay: Anticoagulant activity in human plasma assessed as concentration required to double prothrombin time; format: functional
Mus musculus = assay: Anticoagulant activity in ICR mouse plasma assessed as PT-prolongation at 100 mg/kg, po after 0.5 hrs relative to control; format: functional
Method in brief: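 Male ICR mice (20–35 g), fasted overnight, were given compound orally by gastric tube at 100 mg/kg as a suspension in 0.5% methylcellulose. At 0.5 h, blood was drawn from the abdominal vena cava into 3.8% citrate, and platelet-poor plasma was prepared by centrifugation. PT was measured and expressed as percent change versus vehicle or normal plasma, mean ± SEM, n = 3.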

Sequence of Coagulation factor X (P00742 41-179 limits assumed): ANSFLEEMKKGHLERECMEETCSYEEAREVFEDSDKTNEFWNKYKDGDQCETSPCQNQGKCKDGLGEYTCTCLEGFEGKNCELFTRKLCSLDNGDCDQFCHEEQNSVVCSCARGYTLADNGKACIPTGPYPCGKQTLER
Sequence of Coagulation factor X (P00742 235-488 limits assumed): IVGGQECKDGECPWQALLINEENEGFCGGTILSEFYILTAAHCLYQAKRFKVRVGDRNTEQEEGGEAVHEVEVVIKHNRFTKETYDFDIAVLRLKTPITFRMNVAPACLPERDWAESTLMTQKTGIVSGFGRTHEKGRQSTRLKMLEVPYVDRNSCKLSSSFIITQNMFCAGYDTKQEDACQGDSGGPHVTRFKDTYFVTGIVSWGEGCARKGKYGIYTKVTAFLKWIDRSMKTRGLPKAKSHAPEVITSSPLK

SMILES | IC50 (Coagulation factor X) [nM] | IC50 (Prothrombin) [nM] | Selectivity ratio (Homo sapiens [1]) | Selectivity ratio (Homo sapiens [2]) | IC50 (Trypsin) [nM] | Activity (Plasma [3]) [µM] | Activity (Plasma [4]) [µM] | Activity (Mus musculus) [%]
COc1ccc(OC)c(S(=O)(=O)N2CCC(N(Cc3ccc4ccc(C(=N)N)cc4c3)C(C)=O)CC2)c1 | 12 | > 100000 | > 100 | > 7000 | 2500 | – | – | –
CS(=O)(=O)N(Cc1ccc2ccc(C(=N)N)cc2c1)C1CCN(C(=O)c2cccc(Cl)c2)CC1 | > 100000 | – | > 100 | > 7000 | – | – | – | –
COc1ccc(OC)c(S(=O)(=O)N2CCC(N(Cc3ccc4ccc(C(=N)N)cc4c3)S(=O)(=O)CC(=O)O)CC2)c1 | 13 | > 100000 | > 100 | > 7000 | 2700 | 1.7 | 0.55 | –
Cc1cccc(S(=O)(=O)N2CCC(N(Cc3ccc4ccc(C(=N)N)cc4c3)S(C)(=O)=O)CC2)c1 | 250 | – | – | – | – | – | – | –
CS(=O)(=O)N1CCC(N(Cc2ccc3ccc(C(=N)N)cc3c2)S(C)(=O)=O)CC1 | > 100000 | – | > 100 | > 7000 | – | – | – | –
CCOC(=O)CS(=O)(=O)N(Cc1ccc2ccc(/C(N)=N\O)cc2c1)C1CCN(S(=O)(=O)c2cc(OC)ccc2OC)CC1 | – | – | – | – | – | – | – | 101
CS(=O)(=O)N(Cc1ccc2ccc(C(=N)N)cc2c1)C1CCN(S(=O)(=O)c2cccc(-c3ccccc3)c2)CC1 | 200 | – | – | – | – | – | – | –
CC(=N)N1CC[C@H](Oc2ccc([C@H](Cc3ccc4ccc(C(=N)N)cc4c3)C(=O)O)cc2)C1 [DX-9065A] | – | – | – | – | 3200 | 4.9 | 0.55 | 151
CCOC(=O)CC(=O)N(C/C=C/c1cccc(/C(N)=N\O)c1)C1CCN(S(=O)(=O)c2cc(OC)ccc2OC)CC1 | – | – | > 100 | > 7000 | – | – | – | 187
COc1ccc(OC)c(S(=O)(=O)N2CCC(N(C/C=C/c3cccc(C(=N)N)c3)S(=O)(=O)CC(=O)O)CC2)c1 | 10 | > 100000 | > 100 | > 7000 | 5300 | 1.2 | 0.47 | –
CS(=O)(=O)N(Cc1ccc2ccc(C(=N)N)cc2c1)C1CCN(S(=O)(=O)c2cccc(C#N)c2)CC1 | 170 | – | – | – | – | – | – | –
CS(=O)(=O)N(Cc1ccc2ccc(C(=N)N)cc2c1)C1CCN(S(=O)(=O)c2ccccc2)CC1 | 850 | – | – | – | – | – | – | –
CS(=O)(=O)N(Cc1ccc2ccc(C(=N)N)cc2c1)C1CCN(S(=O)(=O)c2cc(Cl)sc2Cl)CC1 | 100 | – | – | – | – | – | – | –
CS(=O)(=O)N(Cc1ccc2ccc(C(=N)N)cc2c1)C1CCN(S(=O)(=O)c2ccc(Cl)cc2)CC1 | 1600 | – | – | – | – | – | – | –
CS(=O)(=O)N(Cc1ccc2ccc(C(=N)N)cc2c1)C1CCN(Cc2cccc(C#N)c2)CC1 | 2300 | – | > 100 | > 7000 | – | – | – | –
CS(=O)(=O)N(Cc1ccc2ccc(C(=N)N)cc2c1)C1CCN(S(=O)(=O)c2cccc(Cl)c2)CC1 | 49 | – | – | – | – | – | – | –
COc1ccc(OC)c(S(=O)(=O)N2CCC(N(Cc3ccc4ccc(C(=N)N)cc4c3)S(C)(=O)=O)CC2)c1 | 11 | > 100000 | > 100 | > 7000 | 1100 | – | – | –
COc1ccc(OC)c(S(=O)(=O)N2CCC(N(C)Cc3ccc4ccc(C(=N)N)cc4c3)CC2)c1 | 590 | – | – | – | – | – | – | –

SMILES | IC50 (Coagulation factor X) [nM] | IC50 (Prothrombin) [nM] | Selectivity ratio (Homo sapiens [1]) | Selectivity ratio (Homo sapiens [2]) | IC50 (Trypsin) [nM] | Activity (Plasma [3]) [µM] | Activity (Plasma [4]) [µM] | Activity (Mus musculus) [%]
COc1ccc(C)cc1S(=O)(=O)N1CCC(N(Cc2ccc3ccc(C(=N)N)cc3c2)S(C)(=O)=O)CC1 | 58 | – | > 100 | > 7000 | – | – | – | –
CS(=O)(=O)N(Cc1ccc2ccc(C(=N)N)cc2c1)C1CCN(c2ccncc2)CC1 | 90 | – | – | – | – | – | – | –
CCOC(=O)CS(=O)(=O)N(C/C=C/c1cccc(/C(N)=N\O)c1)C1CCN(S(=O)(=O)c2cc(OC)ccc2OC)CC1 | – | – | > 100 | > 7000 | – | – | – | 116
CS(=O)(=O)N(Cc1ccc2ccc(C(=N)N)cc2c1)C1CCN(Cc2cccc(Cl)c2)CC1 | 1700 | – | > 100 | > 7000 | – | – | – | –
CS(=O)(=O)N(Cc1ccc2ccc(C(=N)N)cc2c1)C1CCN(S(=O)(=O)c2cccc(Cl)c2Cl)CC1 | 560 | – | > 100 | > 7000 | – | – | – | –
CS(=O)(=O)N(Cc1ccc2ccc(C(=N)N)cc2c1)C1CCN(S(=O)(=O)c2ccc(Cl)c(Cl)c2)CC1 | 190 | – | > 100 | > 7000 | – | – | – | –
CS(=O)(=O)N(Cc1ccc2ccc(C(=N)N)cc2c1)C1CCN(S(=O)(=O)c2c(Cl)cccc2Cl)CC1 | > 100000 | – | > 100 | > 7000 | – | – | – | –
COc1ccc(OC)c(S(=O)(=O)N2CCC(N(C/C=C/c3cccc(C(=N)N)c3)C(=O)CC(=O)O)CC2)c1 | 13 | > 100000 | > 100 | > 7000 | 6000 | 1.4 | 0.55 | 104
COc1ccc(OC)c(S(=O)(=O)N2CCC(N(Cc3ccc4ccc(C(=N)N)cc4c3)C(=O)CC(=O)O)CC2)c1 | 8.1 | > 100000 | > 100 | > 7000 | 3700 | 1.6 | 0.56 | –
Cc1ccccc1S(=O)(=O)N1CCC(N(Cc2ccc3ccc(C(=N)N)cc3c2)S(C)(=O)=O)CC1 | 950 | – | > 100 | > 7000 | – | – | – | –
CS(=O)(=O)N(Cc1ccc2ccc(C(=N)N)cc2c1)C1CCN(S(=O)(=O)c2cc(Cl)ccc2Cl)CC1 | 65 | – | – | – | – | – | – | –
CS(=O)(=O)N(Cc1ccc2ccc(C(=N)N)cc2c1)C1CCNCC1 | > 100000 | – | > 100 | > 7000 | – | – | – | –
CS(=O)(=O)N(Cc1ccc2ccc(C(=N)N)cc2c1)C1CCN(S(=O)(=O)c2cccc(F)c2)CC1 | 800 | – | > 100 | > 7000 | – | – | – | –
CCOC(=O)CC(=O)N(Cc1ccc2ccc(/C(N)=N\O)cc2c1)C1CCN(S(=O)(=O)c2cc(OC)ccc2OC)CC1 | – | – | > 100 | > 7000 | – | – | – | 109
CS(=O)(=O)N(Cc1ccc2ccc(C(=N)N)cc2c1)C1CCN(S(=O)(=O)c2ccccc2Cl)CC1 | 350 | – | > 100 | > 7000 | – | – | – | –
Cc1ccc(S(=O)(=O)N2CCC(N(Cc3ccc4ccc(C(=N)N)cc4c3)S(C)(=O)=O)CC2)cc1 | > 100000 | – | > 100 | > 7000 | – | – | – | –
COc1ccc(Cl)cc1S(=O)(=O)N1CCC(N(Cc2ccc3ccc(C(=N)N)cc3c2)S(C)(=O)=O)CC1 | 39 | – | > 100 | > 7000 | – | – | – | –
CS(=O)(=O)N(Cc1ccc2ccc(C(=N)N)cc2c1)C1CCN(C(=O)c2cccc(C#N)c2)CC1 | > 100000 | – | > 100 | > 7000 | – | – | – | –
